{"source": "paper PMC10339699", "about": "(Clinical and Translational Science, 2023)", "key": {"[1]": {"test": "Part 1: plasma PK of [14C]‐rilzabrutinib after i.v. microtracer dose", "format": "in vivo", "conditions": "male, human, iv, 100 ug"}, "[2]": {"conditions": "previous bioavailability study; ref PRN1008‐006, unpublished data; cited from earlier work"}, "[3]": {"test": "Part 2: total radioactivity PK in plasma and whole blood", "format": "in vivo, human", "conditions": "part 2, plasma total radioactivity"}, "[4]": {"test": "Part 1: absolute oral bioavailability", "format": "in vivo", "conditions": "male, human, plasma, 400 mg", "in_short": "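Healthy subjects (n = 8) fasted overnight 10 h, then took a 400 mg oral tablet with 240 mL water. At 120 min, ~100 μg [14C]-labelled microtracer (~1 μCi) was given as an ~2-min i.v. push. K2 EDTA plasma was analysed by acetonitrile precipitation and LC-MS/MS (0.100–100 ng/mL). Noncompartmental AUC used linear-up/log-down. F was the GLSM oral/i.v. ratio with 90% CI, from a model with formulation fixed and subject random.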"}, "[5]": {"test": "pH‐dependent solubility", "format": "physicochemical"}, "[6]": {"format": "in vivo, human"}, "[7]": {"test_system": "BTK", "conditions": "within 4 h of dosing, multiple dosing; cited from earlier work"}, "[8]": {"test": "Part 1: plasma PK of rilzabrutinib after single oral 400 mg tablet", "format": "in vivo, human"}, "[9]": {"test": "Safety and tolerability", "format": "in vivo, human"}, "[10]": {"format": "in vivo, human", "remark": "listed apart in the source"}, "[11]": {"test_system": "gut flora", "test": "Gut flora metabolism in vitro", "format": "in vitro ADME", "conditions": "in vitro studies (unpublished data)"}, "[12]": {"test": "Part 2: urinary excretion of unchanged rilzabrutinib", "format": "in vivo, human"}, "[13]": {"conditions": "male, human, plasma, po, 400 mg"}, "[14]": {"conditions": "part 1, oral 400 mg tablet (test), mixed‐effect model"}, "[15]": {"conditions": "part 1, single oral 400 mg tablet, dose normalized, geometric mean (CV)"}, "[16]": {"conditions": "bile collection subjects, through the last collection interval"}, "[17]": {"conditions": "non‐bile collection subjects, through the last collection interval"}}, "note": "Where two headings read alike, the source gives them in different places."}
{"smiles": "CC(C)(/C=C(\\C#N)C(=O)N1CCC[C@@H](n2nc(-c3ccc(Oc4ccccc4)cc3F)c3c(N)ncnc32)C1)N1CCN(C2COC2)CC1", "note": "[rilzabrutinib]", "values": [{"measurement": "Vd", "setting": "[1]", "result": 149, "unit": "L"}, {"measurement": "clearance", "setting": "[1]", "result": 968, "unit": "mL/min"}, {"measurement": "PK exposure after 300 mg oral solution and 400 mg tablet formulation", "setting": "[2]", "result": "comparable"}, {"measurement": "Circulating metabolite identified", "setting": "[3]", "result": "thiocyanate"}, {"measurement": "bioavailability", "setting": "[4]", "result": "< 5", "unit": "%"}, {"measurement": "solubility", "setting": "[5]", "result": 40, "unit": "µg/mL"}, {"measurement": "solubility", "setting": "[5]; aqueous buffer", "result": "> 120000", "unit": "µg/mL"}, {"measurement": "half-life", "setting": "[6]; male, human, plasma, po, 300 mg", "result": 2.45, "unit": "h"}, {"measurement": "CL/F", "setting": "[6]; part 2, single oral 300 mg solution, geometric mean (CV)", "result": 904, "unit": "L/h"}, {"measurement": "BTK occupancy", "setting": "[7]", "result": "greater than 90%"}, {"measurement": "Delay in T max for tablet formulation as compared to liquid formulation", "setting": "[8]; 400 mg tablet (part 1) versus 300 mg solution (part 2)", "result": 1, "unit": "h"}, {"measurement": "AUC(0-inf)", "setting": "[8]; [13]", "result": 336, "unit": "ng·h/mL"}, {"measurement": "AUC(0-t)", "setting": "[8]; [13]", "result": 334, "unit": "ng·h/mL"}, {"measurement": "Cmax", "setting": "[8]; [13]", "result": 108, "unit": "ng/mL"}, {"measurement": "Tmax", "setting": "[8]; [13]", "result": 2.03, "unit": "h"}, {"measurement": "DN AUC0–inf, GLSM", "setting": "[8]; [14]", "result": 0.839, "unit": "ng·h/mL/mg"}, {"measurement": "DN AUC0–last, GLSM", "setting": "[8]; [14]", "result": 0.835, "unit": "ng·h/mL/mg"}, {"measurement": "DN AUC0–inf", "setting": "[8]; [15]", "result": "0.839 (62.2) [n = 8] h ng/mL/mg"}, {"measurement": "DN AUC0–last", "setting": "[8]; [15]", "result": "0.835 (62.7) [n = 8] h ng/mL/mg"}, {"measurement": "Clinical laboratory evaluations, vital signs, 12‐lead electrocardiogram, physical examinations", "setting": "[9]; both parts of the study", "result": "no clinically significant findings"}, {"measurement": "Tolerability", "setting": "[9]; both parts of the study, healthy male subjects", "result": "well‐tolerated"}, {"measurement": "Deaths, serious adverse events, or TEAEs leading to discontinuation", "setting": "[9]; either part of the study", "result": "No deaths, serious adverse events, or treatment emergent adverse events (TEAEs) leading to discontinuation"}, {"measurement": "Severity of TEAEs", "setting": "[9]; entire study, except for one moderate TEAE (viral infection) not treatment related", "result": "mild"}, {"measurement": "Total number of TEAEs", "setting": "[9]; part 1", "result": "three"}, {"measurement": "Total number of TEAEs", "setting": "[9]; part 2", "result": 13}, {"measurement": "Subjects who reported TEAEs", "setting": "[9]; part 2, six of 10 subjects", "result": 60, "unit": "%"}, {"measurement": "Administered radioactivity recovered in the first 192 h postdose", "setting": "[10]; bile collection subjects", "result": 87.1, "unit": "%"}, {"measurement": "Administered radioactivity recovered in bile, average", "setting": "[10]; bile collection subjects, 3-8 h postdose", "result": 6.29, "unit": "%"}, {"measurement": "Administered radioactivity recovered in feces, average", "setting": "[10]; [16]", "result": 72.7, "unit": "%"}, {"measurement": "Administered radioactivity recovered in urine, average", "setting": "[10]; [16]", "result": 5.42, "unit": "%"}, {"measurement": "Administered radioactivity recovered within the first 168 h of dosing", "setting": "[10]; non‐bile collection subjects", "result": 92.1, "unit": "%"}, {"measurement": "Administered radioactivity recovered in feces, mean", "setting": "[10]; [17]", "result": 87.0, "unit": "%"}, {"measurement": "Administered radioactivity recovered in urine, mean", "setting": "[10]; [17]", "result": 5.25, "unit": "%"}, {"measurement": "Gut flora metabolism", "setting": "[11]", "result": "high gut flora metabolism"}, {"measurement": "CL renal", "setting": "[12]; male, human, urine and plasma, po, 300 mg", "result": 4.05, "unit": "mL/min"}, {"measurement": "f eu (percentage of dose excreted in urine as unchanged drug)", "setting": "[12]; unchanged rilzabrutinib in urine, 0–312 h, 300 mg oral, geometric mean (CV)", "result": 3.02, "unit": "%"}]}
